From ChEMBL document CHEMBL1122517, “2-Phenylindoles. Relationship between structure, estrogen receptor affinity, and mammary tumor inhibiting activity in the rat” (1984)
One block for each molecule: values may come before it.

Key:
Rattus norvegicus [1] = organism: Rattus norvegicus; test: Change in body weight of DMBA-induced mammary carcinoma tumor bearing rats at 2 mg dose; format: functional
Method in brief: (§1)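 DMBA-induced tumor-bearing Sprague-Dawley rats (20 mg DMBA by gavage at 50 days old), randomized when tumor area exceeded 140 mm². Dose per kg was given sc in olive oil, single dose daily Monday to Thursday, double dose Friday. Body weight was measured twice weekly. Read-out was % change in body weight.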

Rattus norvegicus [2] = organism: Rattus norvegicus; test: Percent progressive DMBA-induced mammary carcinoma tumors in rats at 0.5 mg dose; format: functional
Method in brief: (§2)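 Female Sprague-Dawley rats, 50 days old, given a single 20 mg DMBA dose in 1 mL olive oil by gavage. Rats were palpated twice weekly from day 30, and those without tumors by day 70 were discarded. Rats were randomized once tumor area exceeded 140 mm². Drug dose was per kg in olive oil (1 mL/kg) sc, single dose Mon–Thu and double dose Fri. Tumor area (caliper, two perpendicular axes) and body weight were measured twice weekly.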

Rattus norvegicus [3] = organism: Rattus norvegicus; test: Formation of new DMBA-induced mammary carcinoma tumors in rats at 2 mg dose; format: functional
Method in brief: (§3)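 DMBA-induced tumors in Sprague-Dawley rats, entered when tumor area exceeded 140 mm². Dose per kg was given sc in olive oil, daily Monday to Thursday with a double dose Friday. Tumors were measured by calipers twice weekly. Tumor number was counted at the start of the test. Complete remission meant the tumor was no longer palpable. Partial remission meant reduction to ≤50% of initial size. New tumor appearance was recorded.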

Rattus norvegicus [4] = organism: Rattus norvegicus; test: Percent unchanged DMBA-induced mammary carcinoma tumors in rats at 0.5 mg dose; format: functional; method in brief: as §2
Rattus norvegicus [5] = organism: Rattus norvegicus; test: Change in DMBA-induced mammary carcinoma tumor area in rats at 0.5 mg dose; -100-346; format: functional
Method in brief: (§4)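 Female Sprague-Dawley rats got one 20 mg DMBA dose by gavage at 50 days old and were palpated twice weekly from day 30. Rats were randomized once tumor area exceeded 140 mm². Dose (per kg) was given sc in olive oil, once daily Monday to Thursday and doubled on Friday. Tumor area was taken from caliper measurements of two perpendicular axes, twice weekly. Change per animal is given as median % and range.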

Rattus norvegicus [6] = organism: Rattus norvegicus; test: Change in DMBA-induced mammary carcinoma tumor area in rats at 2.0 mg dose; format: functional; method in brief: as §4
[7] = target: T1, Estrogen receptor (Mus musculus) (UniProt O08537+P19785); test: Uterotrophic activity in mice as uterus dry weight (mg)/body weight (g) *100 at 5 ug dose; format: functional, tissue-based
T1 sequence (O08537 whole entry, looked up): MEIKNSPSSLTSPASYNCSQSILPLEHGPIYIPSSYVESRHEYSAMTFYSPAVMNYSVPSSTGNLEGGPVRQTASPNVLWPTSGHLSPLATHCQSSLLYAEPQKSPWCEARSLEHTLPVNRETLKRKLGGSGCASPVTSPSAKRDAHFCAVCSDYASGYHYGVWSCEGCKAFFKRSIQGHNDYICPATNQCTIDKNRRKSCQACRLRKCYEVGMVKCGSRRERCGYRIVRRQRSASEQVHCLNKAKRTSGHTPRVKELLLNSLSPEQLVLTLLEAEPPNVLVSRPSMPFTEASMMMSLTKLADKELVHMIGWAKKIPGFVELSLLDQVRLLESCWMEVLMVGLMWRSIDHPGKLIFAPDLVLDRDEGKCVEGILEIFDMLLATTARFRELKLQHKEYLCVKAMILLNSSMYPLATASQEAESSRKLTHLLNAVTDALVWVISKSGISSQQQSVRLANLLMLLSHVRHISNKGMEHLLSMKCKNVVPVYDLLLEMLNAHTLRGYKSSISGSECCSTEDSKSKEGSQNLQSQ
T1 sequence (P19785 whole entry, looked up): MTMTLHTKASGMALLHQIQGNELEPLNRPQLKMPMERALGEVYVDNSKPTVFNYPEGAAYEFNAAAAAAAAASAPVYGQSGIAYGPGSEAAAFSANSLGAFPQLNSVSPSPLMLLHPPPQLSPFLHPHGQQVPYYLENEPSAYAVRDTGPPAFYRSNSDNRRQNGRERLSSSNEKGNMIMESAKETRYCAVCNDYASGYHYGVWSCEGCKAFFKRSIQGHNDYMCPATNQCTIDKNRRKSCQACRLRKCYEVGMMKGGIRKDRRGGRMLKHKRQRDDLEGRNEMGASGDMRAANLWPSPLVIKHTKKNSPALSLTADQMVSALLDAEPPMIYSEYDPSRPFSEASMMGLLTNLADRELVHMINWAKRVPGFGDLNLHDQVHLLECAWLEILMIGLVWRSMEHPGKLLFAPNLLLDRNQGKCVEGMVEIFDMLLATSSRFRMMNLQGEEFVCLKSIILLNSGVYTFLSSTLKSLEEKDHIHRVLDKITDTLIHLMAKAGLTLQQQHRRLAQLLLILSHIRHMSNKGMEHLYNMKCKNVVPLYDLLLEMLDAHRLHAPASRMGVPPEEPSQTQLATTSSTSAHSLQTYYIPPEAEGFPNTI
Method in brief: (§5)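 Immature 19-day-old female NMRI mice, groups of 10. Compound dose per animal in olive oil (50 µL) sc on 3 consecutive days. Mice were killed 24 h after the last injection. Uteri were Bouin-fixed 20 h, cleaned, washed with alcoholic LiCl, and dried at 100 °C for 24 h. Effect = uterine dry weight (mg)/body weight (g) ×100; mean ± SD.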

Rattus norvegicus [8] = organism: Rattus norvegicus; test: Complete remission (%) of DMBA-induced mammary carcinoma tumors in rats at 0.5 mg dose; format: functional; method in brief: as §3
[9] = target: T1, Estrogen receptor (Mus musculus); test: Uterotrophic activity in mice as uterus dry weight (mg)/body weight (g) *100 at 25 ug dose; format: functional, tissue-based; method in brief: as §5
Rattus norvegicus [10] = organism: Rattus norvegicus; test: Number of DMBA-induced mammary carcinoma tumors in rats at 2 mg dose; format: functional; method in brief: as §3
Rattus norvegicus [11] = organism: Rattus norvegicus; test: Change in body weight of DMBA-induced mammary carcinoma tumor bearing rats at 0.5 mg dose; format: functional; method in brief: as §1
Rattus norvegicus [12] = organism: Rattus norvegicus; test: Percent unchanged DMBA-induced mammary carcinoma tumors in rats at 2 mg dose; format: functional; method in brief: as §2
Rattus norvegicus [13] = organism: Rattus norvegicus; test: Complete remission (%) of DMBA-induced mammary carcinoma tumors in rats at 2 mg dose; format: functional; method in brief: as §3
[14] = target: T1, Estrogen receptor (Mus musculus); test: Uterotrophic activity in mice as uterus dry weight (mg)/body weight (g) *100 at 0.2 ug dose; format: functional, tissue-based; method in brief: as §5
[15] = target: T1, Estrogen receptor (Mus musculus); test: Uterotrophic activity in mice as uterus dry weight (mg)/body weight (g) *100 at 125 ug dose; format: functional, tissue-based; method in brief: as §5
Rattus norvegicus [16] = organism: Rattus norvegicus; test: Number of DMBA-induced mammary carcinoma tumors in rats at 0.5 mg dose; format: functional; method in brief: as §3
Rattus norvegicus [17] = organism: Rattus norvegicus; test: Change in DMBA-induced mammary carcinoma tumor area in rats at 0.5 mg dose; format: functional; method in brief: as §4
Rattus norvegicus [18] = organism: Rattus norvegicus; test: Percent progressive DMBA-induced mammary carcinoma tumors in rats at 2 mg dose; format: functional; method in brief: as §2
Rattus norvegicus [19] = organism: Rattus norvegicus; test: Formation of new DMBA-induced mammary carcinoma tumors in rats at 0.5 mg dose; format: functional; method in brief: as §3
Rattus norvegicus [20] = organism: Rattus norvegicus; test: Partial remission (%) of DMBA-induced mammary carcinoma tumors in rats at 2 mg dose; format: functional; method in brief: as §2
[21] = target: T1, Estrogen receptor (Mus musculus); test: Uterotrophic activity in mice as uterus dry weight (mg)/body weight (g) *100 at 1 ug dose; format: functional, tissue-based; method in brief: as §5
Rattus norvegicus [22] = organism: Rattus norvegicus; test: Partial remission (%) of DMBA-induced mammary carcinoma tumors in rats at 0.5 mg dose; format: functional; method in brief: as §3
[23] = target: Estrogen receptor (Bos taurus) (UniProt Q9XSB5+P49884); test: Relative binding affinity for the calf uterine estrogen receptor measured as the ratio of molar concentration of 17-beta-estradiol (E2) and inhibitor required to decrease the amount of bound [3H]E2 by 50%; format: protein assay
Method in brief: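 Competitive binding in calf uterine cytosol with 5×10^-9 M [3H]estradiol, 18 h at 4 °C, Tris/EDTA buffer (0.01 M, pH 7.5). Unbound ligand was removed with dextran-coated charcoal (90 min, 4 °C) and supernatant radioactivity counted. Six competitor concentrations gave 10–90% bound. From semilog plots, RBA = ratio of molar concentrations of estradiol to compound giving 50% decrease in binding, ×100.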

RBA [23]: 10
Compound: Cc1c(-c2ccc(O)cc2)n(C)c2cc(O)ccc12

RBA [23]: 33
Compound: CCn1c(-c2ccc(O)cc2)c(C)c2ccc(O)cc21

RBA [23]: 3.5
Compound: Cc1c(-c2ccc(O)cc2)n(C(C)C)c2ccc(O)cc12

RBA [23]: 2.3
Compound: CCCCCn1c(-c2ccc(O)cc2)c(C)c2cc(O)ccc21

RBA [23]: 9.5
Compound: CCn1c(-c2ccc(O)cc2)c(C)c2cc(O)ccc21

Continued, molecule first:

Compound: CCn1c(-c2ccc(OC(C)=O)cc2)c(C)c2ccc(OC(C)=O)cc21
Change of body weight (Rattus norvegicus [1]): -13%
Progressed tumors (Rattus norvegicus [2]): 9%
New tumors (Rattus norvegicus [3]): 6
Static tumors (Rattus norvegicus [4]): 15%
Change of tumor area (Rattus norvegicus [5]): -100%
Change of tumor area (Rattus norvegicus [6]): -96%
Uterotrophic effect [7]: 41.5
Complete remission (Rattus norvegicus [8]): 65%
Uterotrophic effect [9]: 44.8
No. of tumors (Rattus norvegicus [10]): 34
Change of body weight (Rattus norvegicus [11]): -15%
Static tumors (Rattus norvegicus [12]): 2%
Complete remission (Rattus norvegicus [13]): 70%
Uterotrophic effect [14]: 20.8
Uterotrophic effect [15]: 42.4
No. of tumors (Rattus norvegicus [16]): 40
Change of tumor area (Rattus norvegicus [17]): -74%
Progressed tumors (Rattus norvegicus [18]): 5%
New tumors (Rattus norvegicus [19]): 6
Partial remission (Rattus norvegicus [20]): 23%
Uterotrophic effect [21]: 31.6
Partial remission (Rattus norvegicus [22]): 11%

Compound: CCn1c(-c2cccc(O)c2)cc2cc(O)ccc21
RBA [23]: 1.7

Compound: CCCn1c(-c2ccc(O)cc2)cc2cc(O)ccc21
RBA [23]: 18

Compound: CCn1c(-c2ccc(O)cc2)cc2ccc(O)cc21
RBA [23]: 16

Compound: Cc1c(-c2ccc(O)cc2)[nH]c2ccc(O)cc12
RBA [23]: 0.06
